# Results collected from several papers.
# Target: Protein-tyrosine kinase 2-beta (PTK2B, Homo sapiens, UniProt Q14289)
Structure (SMILES),test,conditions,endpoint,result
Cc1[nH]c(/C=C2\C(=O)Nc3ccc(F)cc32)c(C)c1C(=O)N[C@H]1CCN(C(=O)N(C)C)C1,"enzyme activity, inhibitor",1 µM,remaining activity,75%
CCS(=O)(=O)c1cc2cc(C[C@](O)(CC(C)(C)c3ccc(F)cc3C(N)=O)C(F)(F)F)[nH]c2cn1,"cell-free assay, competition with immobilised ligand",1 µM,remaining binding,100%
COc1cc(Cl)c(C(=O)N[C@@H](CN[C@H]2CC[C@@H](N)CC2)Cc2ccc(C#N)cc2)cc1-c1ccc(CN[C@H](C)c2ccc(C)cc2)o1,"enzyme activity, inhibitor",1 µM,remaining activity,101%
Cc1cnc(NC2CCOCC2)nc1-n1cnc(C(=O)NC(CN)c2cc(F)cc(Cl)c2)c1 (stereo not shown),"enzyme activity, inhibitor, radiometric",1 µM,remaining activity,99%
C[C@H](c1ccc(F)cc1)N(Cc1cccc(C(=O)O)c1)C(=O)c1cnc2ccccc2c1,"cell-free assay, competition with immobilised ligand",1 µM,remaining binding,100%
CCN(CC)CCNC(=O)c1c(C)[nH]c(/C=C2\C(=O)Nc3ccc(F)cc32)c1C,"enzyme activity, inhibitor",10 µM,inhibition,97%
CN1CC(Oc2cnc(C#N)cc2-c2ccn3nc(NC(=O)C4CC4)cc3c2)C1,"enzyme activity, inhibitor",1 µM,inhibition,6%
N#CCCc1ccc2c(c1)-c1[nH]c3ccc([N+](=O)[O-])cc3c1CC(=O)N2,cell-free assay,0.5 µM,remaining signal,62.9%
Cc1c(NC(=O)c2cc(C(N)=O)nc3cc(F)ccc23)c(C(F)(F)F)nn1Cc1ccc(C(C)(C)C)cc1,"cell-free assay, competition with immobilised ligand",1 µM,remaining binding,92%
CCCS(=O)(=O)Nc1ccc(F)c(C(=O)c2c[nH]c3ncc(-c4ccc(Cl)cc4)cc23)c1F,"enzyme activity, inhibitor",1 µM,inhibition,< 10%
Nc1ncnc2occ(-c3ccc(NC(=O)Nc4cc(C(F)(F)F)ccc4F)cc3)c12,"cell-free assay, inhibitor",20 µM,remaining signal,2.8%
CCN(CC)CCNC(=O)c1c(C)[nH]c(/C=C2\C(=O)Nc3ccc(F)cc32)c1C,"enzyme activity, inhibitor",0.1 µM,remaining activity,86%
CC(C)(C)c1nc2c(s1)c1nc(N)ncc1c1ccc(NS(=O)(=O)c3c(F)cccc3F)c(F)c12,"enzyme activity, inhibitor, radiometric",1 µM,remaining activity,91%
O=C(N1CCS(=O)(=O)CC1)N1C[C@H](c2ccc(OC(F)(F)F)cc2)C[C@H](c2nc(C3CC3)no2)C1,"cell-free assay, competition with immobilised ligand",1 µM,remaining binding,99%
COc1cc2c(Nc3ccc(Br)cc3F)ncnc2cc1OCC1CCN(C)CC1,cell-free assay,0.5 µM,remaining signal,99.5%
CCc1ccccc1C(=O)Nc1n[nH]c2c(C)c(F)c(C3C(C#N)=C(C)N(C)C(C)=C3C#N)cc12,"cell-free assay, competition with immobilised ligand",1 µM,remaining binding,92%
CNC(=O)c1cc(Oc2ccc(NC(=O)Nc3ccc(Cl)c(C(F)(F)F)c3)cc2)ccn1,"enzyme activity, inhibitor",10 µM,inhibition,28%
O=C(Nc1cnn(-c2csc(C(=O)NC3COC3)c2)c1)Nc1c(F)cccc1Cl,"enzyme activity, inhibitor",5 µM,remaining activity,91%
COc1cc2ncnc(Nc3ccc(Oc4ccccc4)cc3C)c2cc1OC,"enzyme activity, inhibitor",1 µM,inhibition,3%
COc1cc2nccc(Oc3ccc(NC(=O)c4c5n(n(-c6ccc(F)cc6)c4=O)CCCC5)cc3)c2cc1OC,"enzyme activity, inhibitor",0.1 µM,inhibition,0%
FC(F)(F)c1ccc2c(c1)nc(-c1cccnc1)n2C1CC1,"cell-free assay, competition with immobilised ligand",1 µM,remaining binding,100%
CCN(CC)c1ccc(C2=NNC(=O)CC2C)cc1[N+](=O)[O-] (stereo not shown),"enzyme activity, inhibitor",10 µM,remaining activity,97%
CNC(=O)c1ccc(Nc2ncc(C(F)(F)F)c(NCc3nccnc3N(C)S(C)(=O)=O)n2)cc1,"binding, competition with immobilised ligand",1 µM,remaining binding,8.3%
Cc1ccc(Nc2nccc(N(C)c3ccc4c(C)n(C)nc4c3)n2)cc1S(N)(=O)=O,"enzyme activity, inhibitor",10 µM,inhibition,81%
COc1cc2c(N3CCN(C(=O)Nc4ccc(OC(C)C)cc4)CC3)ncnc2cc1OCCCN1CCCCC1,cell-free assay,0.5 µM,remaining signal,99.3%
CCCCN(CCCC)C(=O)CN1C[C@H](c2cc(OC)c3c(c2)OCO3)[C@@H](C(=O)O)[C@@H]1CC(C)(C)CCC,"cell-free assay, competition with immobilised ligand",1 µM,remaining binding,100%
Nc1nc(Nc2ccc(S(N)(=O)=O)cc2)nn1C(=O)c1c(F)cccc1F,cell-free assay,0.5 µM,remaining signal,79.7%
CCCOc1ccc(OC)c(F)c1C(=O)c1ccc(C(=O)N[C@@H]2CNC[C@H]2NC(=O)c2ccc3[nH]ncc3c2)cc1,"enzyme activity, inhibitor",10 µM,remaining activity,77%
